Experimental data from ChEMBL document CHEMBL4428115, “Molecular docking studies, biological and toxicity evaluation of dihydroisoquinoline derivatives as potential anticancer agents” (Bioorg Med Chem, 2016).
Activity calls are given as the source filed them. The calls are words filed in the database; no cut-off is given here.

Columns and labels:
MCF7 = assay: Antiproliferative activity against human MCF7 cells after 72 hrs by SRB assay; type: functional, cell-based; details: MCF7, 72 h
Method in brief: (§1)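 Adherent cells plated at 1 × 10^4 per well 24 h before treatment, then exposed 72 h to compounds diluted from 20 mg/mL DMSO stock (0.01–1000 µg/mL). Fixed in cold 50% TCA at 4°C for 1 h, stained with 0.4% sulforhodamine B, bound dye extracted with 10 mM Tris, OD at 540 nm. Triplicates, 3–5 experiments; IC50 per experiment, mean ± SD.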

BALB/3T3 = assay: Antiproliferative activity against mouse BALB/3T3 cells after 72 hrs by SRB assay; type: cell-based; details: BALB/3T3, 72 h; method in brief: as §1
[1] = Antiproliferative activity against HLMEC after 72 hrs by SRB assay; design: species or system Homo sapiens; method in brief: as §1
[2] = Selectivity index, ratio of IC50 for human MCF10 cells to IC50 for human MCF7 cells; type: toxicity; details: MCF10 cells versus MCF7 cells, read-out: Ratio IC50
Method in brief: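 Selectivity index is the ratio of the IC50 for the normal line to the IC50 for the cancer line. Both IC50 values come from 72 h antiproliferative assays: SRB for adherent cells, MTT for HL-60.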

Raji = assay: Antiproliferative activity against human Raji cells; type: functional, cell-based
K562 = assay: Antiproliferative activity against human K562 cells; type: functional, cell-based
CEM/C2 = assay: Antiproliferative activity against human CEM/C2 cells; type: functional, cell-based
DU-145 = assay: Antiproliferative activity against human DU145 cells; type: functional, cell-based
LNCaP = assay: Antiproliferative activity against human LNCAP cells; type: functional, cell-based
[3] = Selectivity index, ratio of IC50 for mouse BALB/3T3 cells to IC50 for human Jurkat cells; type: toxicity; details: BALB/3T3 cells versus Jurkat cells, read-out: Ratio IC50
[4] = Selectivity index, ratio of IC50 for mouse BALB/3T3 cells to IC50 for human Raji cells; type: toxicity; details: BALB/3T3 cells versus Raji cells, read-out: Ratio IC50
[5] = Selectivity index, ratio of IC50 for mouse BALB/3T3 cells to IC50 for human CCRF-CEM cells; type: toxicity; details: BALB/3T3 cells versus CCRF-CEM cells, read-out: Ratio IC50
[6] = Selectivity index, ratio of IC50 for mouse BALB/3T3 cells to IC50 for human MV411 cells
[7] = Selectivity index, ratio of IC50 for mouse BALB/3T3 cells to IC50 for human DU145 cells
[8] = Selectivity index, ratio of IC50 for mouse BALB/3T3 cells to IC50 for human LoVo/DX cells; type: toxicity; details: BALB/3T3 cells versus LoVo/DX cells, read-out: Ratio IC50
HL-60 [9] = assay: Effect on cyclin A levels in human HL60 cells at 1 ug/ml after 72 hrs by Western-blot analysis; type: functional, cell-based
Method in brief: (§2)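 HL-60 (2 × 10^5 cells/mL) treated 72 h at 1 µg/mL with DMSO control, then lysed in RIPA buffer with protease/phosphatase inhibitors. 100 µg protein resolved on 4–20% gels and transferred to nitrocellulose. Probed with rabbit primary antibody, fluorescein-linked anti-rabbit secondary, then anti-fluorescein–alkaline phosphatase with ECF substrate; fluorescence scanned. Densitometry normalized to actin, reported as fold change versus control.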

HL-60 [10] = assay: Decrease in mitochondrial membrane potential in human HL60 cells at 3 ug/ml after 24 hrs using JC-1 staining based flow cytometry relative to control; type: functional, cell-based
Method in brief: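 HL-60 treated 24 h at 3 µg/mL alongside DMSO control; […] for 24 h served as the low-potential control. Cells stained with JC-1 at 10 µg/mL final for 30 min at 37°C in the dark, washed, and analysed by flow cytometry (red aggregates vs green monomers). Three independent experiments, mean ± SD.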

HL-60 [11] = assay: Increase in caspase 3/7 activation in human HL60 cells using Ac-DEVD-ACC as substrate at 3 ug/ml after 24 hrs by fluorescence assay relative to control; type: functional, cell-based
Method in brief: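 HL-60 exposed 24 h to 3 µg/mL (DMSO control), lysed at 1.2 × 10^6 cells/mL in HEPES/sucrose/Triton lysis buffer pH 7.3 for 30 min at 4°C. Lysate added to DTT-containing reaction buffer with Ac-DEVD-ACC at 10 µM final (ex 360/em 460 nm). Fluorescence recorded 90 min at 37°C, normalized to Lowry protein, and expressed relative to untreated control; three experiments.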

HL-60 [12] = assay: Effect on Bax expression in human HL60 cells at 1 ug/ml after 72 hrs by Western-blot analysis; type: functional, cell-based; method in brief: as §2
HL-60 [13] = assay: Induction of autophagy in human HL60 cells assessed as accumulation of LC3b-2 at 1 ug/ml after 72 hrs by Western-blot analysis; type: functional, cell-based; method in brief: as §2
[14] = Toxicity in Dunkin-Hartley guinea pig assessed as mild skin sensitization incidents at 1 % administered intradermally followed by 50% topical application in the sites of intradermal injection for 24 to 72 hrs followed by 50 % of compound challenge; design: species or system Cavia porcellus; details: in vivo
Method in brief: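 Maximization-type test: 11 treated and 6 sham control guinea pigs. Induction was an intradermal 1% suspension in peanut oil with Freund's Complete Adjuvant, then 50% topical at the injection sites, after 10% sodium lauryl sulfate pretreatment. Challenge was 50% in peanut oil on the right flank, vehicle on the left. Skin was scored at 24, 48 and 72 h.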

[15] = Toxicity in New Zealand albino rabbit assessed as acute skin irritation/corrosion at 0.5 g topically applied to shaved skin for 4 hrs measured 1 to 72 hrs post dose; design: species or system Oryctolagus cuniculus; details: in vivo, topical_or_ocular
Method in brief: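 Test item applied under a protective band for 4 h to one rabbit first, then to two more animals to confirm or exclude irritation. Treated skin scored at 1, 24, 48 and 72 h after exposure, with daily morbidity and mortality checks. Animals euthanized after the observation period.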

[16] = Acute dermal toxicity in Wistar rat assessed as pathological changes at 2000 mg/kg topically applied to shaved dorsal skin as single dose for 24 hrs measured for 14 days; type: organism-based; details: in vivo, topical_or_ocular
Method in brief: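 Wistar rats, 5 males and 5 females; single 2000 mg/kg bw dermal application to shaved dorsal skin (about 41 cm2 per male, 31 cm2 per female) for 24 h. General and detailed clinical observations daily over a 14-day observation period, then animals euthanized; treated skin examined for pathological changes.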

[17] = Acute toxicity in Balbc/cmdb mouse assessed as clinical signs at 300 mg/kg, po administered as single dose in first stage of experiment measured immediately post dose; type: organism-based; details: in vivo
Method in brief: (§3)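 Acute toxic class method per OECD Guideline 423 / EU Method B.1 tris, run in three stages of three female Balbc/cmdb mice each. Fasted about 3 h, then given a single dose by metal stomach tube in DMSO at 0.5 mL/100 g bw. Stage doses were 300, 2000, then 2000 mg/kg bw. General and detailed clinical observations daily for 14 days; body weights recorded.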

[18] = Acute toxicity in Balbc/cmdb mouse assessed as clinical signs at 300 mg/kg, po administered as single dose in first stage of experiment measured for 14 days; type: organism-based; details: in vivo, 336 h; method in brief: as §3
[19] = Acute toxicity in Balbc/cmdb mouse assessed as clinical signs at 2000 mg/kg, po administered as single dose in second stage of experiment measured immediately post dose; type: organism-based; details: in vivo; method in brief: as §3

**Q.** With `CCOC(=O)C1(C(=O)OCC)Cc2cc(OCc3ccccc3)cc(OCc3ccccc3)c2C=N1` as the compound, how does the IC50 (MCF7) read?
**A.** 9.6 µM

**Q.** What about the IC50 (BALB/3T3) of the same compound?
**A.** 35.9 µM

**Q.** What about the IC50 [1] of the same compound?
**A.** 6.8 µM

**Q.** What about the selectivity ratio [2] of the same compound?
**A.** 4 to 8

**Q.** What about the IC50 (Raji) of the same compound?
**A.** 0.6 µM

**Q.** What about the IC50 (K562) of the same compound?
**A.** 70 µM

**Q.** What about the IC50 (CEM/C2) of the same compound?
**A.** 0.4 µM

**Q.** What about the IC50 (DU-145) of the same compound?
**A.** 7.5 µM

**Q.** And the IC50 (LNCaP)?
**A.** 3.3 µM

**Q.** What about the selectivity ratio [3] of the same compound?
**A.** 2.5

**Q.** And the selectivity ratio [4]?
**A.** 59.8

**Q.** And the selectivity ratio [5]?
**A.** 51.3

**Q.** What about the “Ratio IC50” value [6] of the same compound?
**A.** 0.6

**Q.** What about the “Ratio IC50” value [7] of the same compound?
**A.** 4.8

**Q.** And the selectivity ratio [8]?
**A.** 8.8

**Q.** And the Activity (HL-60 [9])?
**A.** inactive

**Q.** And the Activity (HL-60 [10])?
**A.** Active

**Q.** What about the Activity (HL-60 [11]) of the same compound?
**A.** Active

**Q.** And the Activity (HL-60 [12])?
**A.** inactive

**Q.** What about the Activity (HL-60 [13]) of the same compound?
**A.** inactive

**Q.** What about the Activity [14] of the same compound?
**A.** 18.2%

**Q.** And the Activity [15]?
**A.** Non-Toxic

**Q.** And the Activity [16]?
**A.** Non-Toxic

**Q.** What about the Activity [17] of the same compound?
**A.** Toxic

**Q.** And the Activity [18]?
**A.** Non-Toxic

**Q.** What about the Activity [19] of the same compound?
**A.** Toxic
